# Experimental data from different studies.
# Lines come from different studies, so protocols differ.
# Matrix: plasma
# Route: intravenous
SMILES,system,conditions,Vd
COc1cc(F)ccc1-c1ncnc(Nc2cccc(CS(N)(=O)=O)c2)n1,male Wistar rat,,1.4 L/kg
CN1CCC(COc2cnc(-c3cccc(Cn4nc(-c5cccc(C#N)c5)ccc4=O)c3)nc2)CC1,male Sprague-Dawley rat,1 mg/kg,19 L/kg
O=C(Nc1cc(F)c(F)c(F)c1)c1ccc(F)c(S(=O)(=O)NCc2cccc(B(O)O)c2)c1,male Sprague-Dawley rat,2 mg/kg,11 L/kg
CCNC(=O)c1nc(-c2ccc3[nH]c(-c4nc(C)no4)cc3c2)c(C)[nH]1,Sprague-Dawley rat,1 mg/kg,1.3 L/kg
CCc1cc(OC)c2nccc(N3CCc4c(cc(Cn5ccnc5)cc4-c4cn(C)nc4C(F)(F)F)C3=O)c2c1,male Sprague-Dawley rat,3 mg/kg,3.1 L/kg
COc1ccc2c(Cc3ccccc3F)c3[n+](cc2c1OC)CCc1cc2c(cc1-3)OCO2.[Br-],rat,5 mg/kg,71.8 L/kg
CCCC[C@@H]1NC(=O)[C@H](Cc2ccc(O)cc2)NC(=O)[C@@H]2CCCN2C(=O)[C@H](CC(=O)O)NC(=O)[C@H](C)NC(=O)[C@H](Cc2ccccc2)NC(=O)[C@@H]2CSCCC(=O)N3CN(CN(C3)C(=O)CCSC[C@@H](C(=O)N[C@@H](C)C(N)=O)NC1=O)C(=O)CCSC[C@H](NC(C)=O)C(=O)N[C@@H](CC(C)(C)C)C(=O)N1CCC[C@H]1C(=O)N[C@@H](CCC(=O)O)C(=O)N[C@H](CCCCNC(=O)CCc1cn(CCOCCOCCOCCOCCOCCOCCOCCOCCOCCOCCNC(=O)CCOCCN(CCOCCC(=O)NCCOCCOCCOCCOCCOCCOCCOCCOCCOCCOCCn3cc(CCC(=O)NCCCC[C@H]4NC(=O)[C@H](CCC(=O)O)NC(=O)[C@@H]5CCCN5C(=O)[C@H](CC(C)(C)C)NC(=O)[C@@H](NC(C)=O)CSCCC(=O)N5CN6CN(C5)C(=O)CCSC[C@H](NC(=O)[C@H](Cc5ccc(O)cc5)NC(=O)[C@@H]5CCCN5C4=O)C(=O)N[C@@H](Cc4ccccc4)C(=O)N[C@@H](C)C(=O)N[C@@H](CC(=O)O)C(=O)N4CCC[C@H]4C(=O)N[C@@H](Cc4ccc(O)cc4)C(=O)N[C@@H](CCCC)C(=O)N[C@H](C(=O)N[C@@H](C)C(N)=O)CSCCC6=O)nn3)CCOCCC(=O)NCCOCCOCCOCCOCCOCCOCCOCCOCCOCCOCCn3cc(CCC(=O)N[C@H]4CSCCC(=O)N5CN6CN(C5)C(=O)CCSC[C@H](NC(=O)[C@@H](CC(=O)O)NC(=O)[C@H](Cc5cccc7ccccc57)NC(=O)[C@@H]5CCCN5C4=O)C(=O)N[C@@H](CCSC)C(=O)N[C@@H](CCCCNC(=N)N)C(=O)N[C@@H](CC(=O)O)C(=O)N[C@@H](Cc4c[nH]c5ccccc45)C(=O)N[C@@H](CO)C(=O)N[C@@H]([C@@H](C)O)C(=O)N4CCC[C@H]4C(=O)N4C[C@H](O)C[C@H]4C(=O)N[C@@H](Cc4c[nH]c5ccccc45)C(=O)N[C@H](C(N)=O)CSCCC6=O)nn3)nn1)C(=O)N1CCC[C@H]1C(=O)N[C@@H](Cc1ccc(O)cc1)C(=O)N2,rat,2 mg/kg,0.44 L/kg
O=C(c1cc(Cc2n[nH]c(=O)c3ccccc23)ccc1F)N1CCN(C(=O)C2CC2)CC1,female Sprague-Dawley rat,,0.201 L
C#Cc1cnc2nc(O)n(C(CC)CC)c2n1,Sprague-Dawley rat,1 mg/kg,0.8 L/kg
CCOC(=O)[C@@]12C[C@@H]1[C@@H](n1ccc3c(NC)nc(C#Cc4ccc(Cl)s4)nc31)[C@H](O)[C@@H]2O,male Sprague-Dawley rat,0.5 mg/kg,33.8 L/kg
CCCC[C@@H]1NC(=O)[C@H](Cc2ccc(O)cc2)NC(=O)[C@@H]2CCCN2C(=O)[C@H](CC(=O)O)NC(=O)[C@H](C)NC(=O)[C@H](Cc2ccccc2)NC(=O)[C@@H]2CSCCC(=O)N3CN(CN(C3)C(=O)CCSC[C@@H](C(=O)N[C@@H](CNC(=O)CCOCCOCCOCCOCCOCCOCCOCCOCCOCCOCCOCCOCCn3cc(CCC(=O)NCCC(=O)N(C)CC(=O)N(C)CC(=O)N(C)CC(=O)N(C)CC(=O)N(C)CC(=O)N(C)CC(=O)N(C)CC(=O)N(C)CC(=O)N(C)CC(=O)N(C)CC(=O)N[C@H]4CSCCC(=O)N5CN6CN(C5)C(=O)CCSC[C@H](NC(=O)[C@@H](CC(=O)O)NC(=O)[C@H](Cc5cccc7ccccc57)NC(=O)[C@@H]5CCCN5C4=O)C(=O)N[C@@H](CCSC)C(=O)N[C@@H](CCCCNC(=N)N)C(=O)N[C@@H](CC(=O)O)C(=O)N[C@@H](Cc4c[nH]c5ccccc45)C(=O)N[C@@H](CO)C(=O)N[C@@H]([C@@H](C)O)C(=O)N4CCC[C@H]4C(=O)N4C[C@H](O)C[C@H]4C(=O)N[C@@H](Cc4c[nH]c5ccccc45)C(=O)N[C@H](C(N)=O)CSCCC6=O)nn3)C(N)=O)NC1=O)C(=O)CCSC[C@H](NC(C)=O)C(=O)N[C@@H](CC(C)(C)C)C(=O)N1CCC[C@H]1C(=O)N[C@@H](CCC(=O)O)C(=O)N[C@H](C)C(=O)N1CCC[C@H]1C(=O)N[C@@H](Cc1ccc(O)cc1)C(=O)N2,rat,2 mg/kg,0.46 L/kg
Oc1cc(O)cc(-c2cc3ccc(O)cc3o2)c1,male rat,5 mg/kg,0.393 L/kg
